Assay outcomes from PubChem BioAssay.
esBAF inh – Bmi1 luciferase reporter increase in mESCs, primary screen, esBAF inhibitor project, mouse ES cells, Bmi1 luciferase knock-in, single point; 24 h; 100% = twice the neutral-well signal; reporter increase, % at 12.5 µM; 2% of 350,000 active; AID 602393, 2012; in the data active means activation above about 40%;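 further: 0% = median of the plate's neutral control wells and 100% = double that signal; a rise in the Bmi1 reporter signal indicates esBAF inhibition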
ARFGAP1 inhibitor – inhibitors of rat ARFGAP1 GAP activity, primary screen, biochemical, fluorescence polarization, GDP tracer; inhibition, % at 16.5 µM; 0.26% of 360,000 active; AID 651572, 2012; Arfgap1-stimulated ARF1 GTP hydrolysis, GDP FP detection; ADP-ribosylation factor GTPase-activating protein 1 (Rattus norvegicus), Q62848;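 active means inhibition above a per-plate limit, mean inhibition of low control wells plus 3 SD, cut at about 25% in these data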;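 further: 0% = DMSO wells with enzyme and 100% = wells lacking Arfgap1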
Target sequence (Q62848 1-136 limits assumed): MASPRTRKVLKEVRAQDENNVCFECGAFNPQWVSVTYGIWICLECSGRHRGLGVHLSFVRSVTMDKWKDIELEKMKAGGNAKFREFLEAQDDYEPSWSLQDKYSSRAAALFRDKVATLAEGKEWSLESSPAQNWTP
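Material – truncated rat Arfgap1 GAP domain · Buffer or medium – HEPES-based buffer, pH 7.5 · Reagent – human ARF1(Δ1-17)-GTP substrate · Dosing – 16.5 µM single point, 1.26% DMSO · Schedule – GTP hydrolysis reaction 2 h at 25 °C · Technique – GDP detection by fluorescence polarization · Benchmarks – No-Arfgap1 wells (100%) versus DMSO full-reaction wells (0%) · Repeats – single replicate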
ASAP1 inh – inhibitors of human ASAP1 ArfGAP activity, primary screen, biochemical, fluorescence polarization; inhibition, % at 16.5 µM; 0.19% of 360,000 active; Arf-GAP with SH3 domain, ANK repeat and PH domain-containing protein 1 (Homo sapiens), …; ASAP1-stimulated ARF1 GTP hydrolysis, GDP FP detection; AID 624377, 2012; in the data active means inhibition above about 25%;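 further: 0% = vehicle with enzyme and substrate and 100% = no enzyme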
Target sequence (Q9ULH1 325-724 limits assumed): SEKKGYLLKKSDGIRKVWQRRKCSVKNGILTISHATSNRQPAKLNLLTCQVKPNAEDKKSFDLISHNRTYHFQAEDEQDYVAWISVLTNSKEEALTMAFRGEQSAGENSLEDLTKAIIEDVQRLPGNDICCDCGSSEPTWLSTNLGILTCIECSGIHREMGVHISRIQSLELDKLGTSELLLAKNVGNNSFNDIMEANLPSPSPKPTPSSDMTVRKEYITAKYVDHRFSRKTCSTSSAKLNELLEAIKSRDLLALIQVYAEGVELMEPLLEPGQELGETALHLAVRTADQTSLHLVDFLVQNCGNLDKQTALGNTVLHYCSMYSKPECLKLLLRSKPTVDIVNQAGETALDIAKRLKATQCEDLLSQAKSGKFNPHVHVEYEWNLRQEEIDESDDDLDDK
SMARCA2 act – SMARCA2 (BRM) function activators, primary screen, cell-based, luminescence, high throughput; MG213 cells, MMTV-luciferase reporter, dexamethasone, overnight; activation, % at 9.1 µM; 1% of 370,000 active; AID 652017, 2013; in the data active means activation above about 7.8%;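 further: 0% = vehicle wells and 100% = reference activator wells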
* hit, by the source's call; / = not tested or not shown. Hits are enriched below; roughly 2.6% of the tested compounds scored in any of these assays.

SMILES | esBAF inh | ARFGAP1 inhibitor | ASAP1 inh | SMARCA2 act
C[C@H]1CN([C@@H](C)CO)C(=O)Cc2cc(NC(=O)Nc3cccc4ccccc34)ccc2O[C@@H]1CN(C)C(=O)Nc1ccccc1 | 0 | / | / | /
Cc1ccc(C)c(C(=O)O/N=C(\N)c2ccc(Br)cc2)c1 | 43* | 1 | 6 | 5
CC(C)OCCCN1CN(S(=O)(=O)c2ccccc2)c2nc3ccccc3nc21 | 43* | 18 | -9 | -2
O=C(CCCN1CCOCC1)c1ccc2c(c1)OCCO2 | 50* | -11 | 8 | 4
Cc1ccc(NC(=O)CC2CCCC2)c(Br)c1 | 50* | 4 | -10 | 0
Cc1cc(C2=NNC(=NC3CC3)SC2)c(C)n1-c1ccccc1 | / | 0 | -11 | -7
O=c1c(-c2cnn(-c3ccccc3)c2)coc2cc(O)ccc12 | 105* | / | / | /
C[C@@H]1CN([C@@H](C)CO)C(=O)c2cc(NC(=O)Nc3cccc4ccccc34)ccc2O[C@@H](C)CCCCO[C@@H]1CN(C)Cc1ccc2c(c1)OCO2 | 3 | / | / | /
CCn1c(COc2ccccc2)nc2ccccc21 | 58* | -9 | -11 | 1
C[C@H]1CN([C@@H](C)CO)C(=O)c2cccc(NC(=O)Nc3ccc4c(c3)OCO4)c2O[C@H]1CN(C)S(=O)(=O)c1ccc(F)cc1 | 11 | / | / | /
O=C(Nc1ccc2oc(=O)ccc2c1)c1ccc(-c2cccc(Cl)c2)o1 | / | -1 | 24 | -2
O=C(CSc1ncn[nH]1)c1ccc2c(c1)OCCO2 | 7 | 6 | -7 | -2
O=[N+]([O-])c1ccc(NN=Cc2ccco2)nc1 | 91* | -12 | 12 | 6
CC(C)c1c(O)cc(-c2ccncc2)n(-c2ccc(Cl)cc2)c1=O | / | 2 | 14 | 14*
Cc1ccc(N2C(=O)c3ccccc3NC2C(C)Cc2ccc3c(c2)OCO3)cc1 (configuration not stated) | 52* | 3 | -6 | 0
Cc1csc(NC(=O)c2ccoc2C)n1 | 42* | -7 | -5 | 6
Cc1ccc2nc(-c3cccc(Br)c3)c(CC3CCCCC3)n2c1 | 46* | -5 | 3 | 0
COc1ccc(NC(=O)c2cn(-c3ccccc3)nc2-c2cc3ccccc3o2)cc1 | / | 10 | 29* | 1
Cc1ccc(OCC(=O)Nc2ccc(C)c(F)c2)c([N+](=O)[O-])n1 | 56* | 1 | -14 | 5
COc1cccc(-c2ccc3c(c2)[C@H]2[C@H](CCN2C(=O)c2ccccn2)[C@H](CO)N3)c1 | 45* | / | / | /
O=C(CCCN1CCC(C(=O)c2ccc(F)cc2)CC1)c1ccc(F)cc1 | -2 | -6 | 1 | -2
Cc1cccc(-c2cc(N)n(-c3ccccc3)n2)c1 | 54* | 8 | -2 | 4
CCOC(=O)NC(=O)CSc1nc2ccc(OCC)cc2[nH]1 | / | 1 | 3 | -1
C[C@H](CO)N1C[C@H](C)[C@H](CN(C)S(=O)(=O)c2ccc(Cl)cc2)Oc2c(NS(=O)(=O)c3cccs3)cccc2C1=O | 2 | / | / | /
CC(=O)Nc1cccc(NC(=O)c2ccc3[nH]c(C)c(C)c3c2)c1 | 49* | 7 | -1 | -2
SMILES | esBAF inh | ARFGAP1 inhibitor | ASAP1 inh | SMARCA2 act
O=C(NC1CCCCC1)c1ccc([N+](=O)[O-])o1 | 18 | / | / | /
Cc1ccc(NCC(=O)N/N=C/c2cc3ccccc3nc2Cl)cc1 | 61* | 2 | 8 | 7
O=C(Nc1cc(F)ccc1F)N[C@H]1C=C[C@@H](CC(=O)N2CCc3ccccc3C2)O[C@@H]1CO | 4 | / | / | /
CC(C)CNC(=O)COC(=O)c1c2c(nc3ccccc13)/C(=C\c1cccs1)CC2 | 55* | 7 | 8 | 0
COc1ccccc1OCCNC(=O)c1ccc2c(c1)CCC2 | 49* | -1 | 7 | 7
CCOC(=O)c1nn(-c2ccc(C)cc2)cc1C(=O)c1ccccc1 | 79* | -1 | 12 | 4
C[C@H](CO)N1C[C@H](C)[C@H](CN(C)Cc2ccc(C(=O)O)cc2)Oc2c(NC(=O)C3CC3)cccc2C1=O | -5 | / | / | /
CCOc1cc(C2Nc3ccccc3C(=O)N2c2ccccc2)ccc1O (configuration not stated) | 45* | -5 | 5 | 1
Cc1ccc(Nc2nc3c(c(=O)[nH]2)CCCC3)cc1 | 70* | 0 | 4 | -2
O=C(Nc1nc(-c2ccccc2)cs1)c1ccco1 | / | 12 | -16 | 1
O=C(Nc1ccc(NC(=O)C2CC2)cn1)c1ccccc1Cl | 42* | 7 | 7 | 5
Cc1ccc(N2C(=O)c3ccc(N)cc3C2=O)cc1 | 67* | 4 | 9 | 6
Cc1ccc(S(=O)(=O)N2CCN(C(=O)COC(=O)COc3ccccc3)CC2)cc1 | 4 | 6 | -13 | -4
O=C(Nc1cc(-c2ccccc2)cs1)c1ccco1 | 67* | 4 | 11 | 3
COc1ccc(Cl)cc1-c1nc(-c2ccc(Br)o2)no1 | 51* | 15 | 4 | -3
COc1cc(C=O)ccc1OCc1ccc(Cl)nc1 | 63* | -6 | -10 | -1
N#Cc1ccc(-c2ccc3c(c2)[C@@H]2[C@@H](CCN2C(=O)c2ccccc2F)[C@@H](CO)N3)cc1 | -4 | / | / | /
COC(=O)C[C@H]1CC[C@H]2[C@@H](COC[C@@H](O)CN2S(=O)(=O)c2ccc(F)cc2)O1 | 4 | / | / | /
CCn1cnc2c(Nc3cc(F)cc(F)c3)nc(C#N)nc21 | 57* | 11 | 9 | 2
COc1ccccc1C#CC1=CC(=O)CC(C)(C)C1 | 17 | -2 | 2 | 5
Cc1ccc(NCCC(=O)c2cccs2)cc1C | 68* | -3 | -6 | 3
COc1ccc(S(=O)(=O)Nc2ccc3c(c2)C(=O)N([C@H](C)CO)C[C@H](C)[C@H](CN(C)Cc2ccccc2)O3)cc1 | 3 | / | / | /
CCOc1ccc(/C=C/C(=O)Nc2cccc(C(C)=O)c2)cc1 | 59* | -9 | -1 | 2
COC(=O)CN1C(=O)S/C(=C/c2cc(C)n(C)c2C)C1=O | 57* | 0 | 14 | 3
CCOC(=O)c1c(-c2ccccc2)nc2ccc(C)cn12 | 47* | 5 | -5 | 5
CCN1[C@H](C(=O)NC2Cc3ccccc3C2)[C@@H](CO)[C@@H]2Cn3c(cccc3=O)[C@@H]21 | -23 | / | / | /
C[C@H](CO)N1C[C@H](C)[C@H](CN(C)C(=O)CCCN(C)C)OCCCC[C@H](C)Oc2ccc(NC(=O)Nc3cccc4ccccc34)cc2C1=O | -3 | / | / | /
CN(C)C(=O)c1cccc(-c2ccc3n(c2=O)C[C@@H]2[C@@H](CO)[C@H](C(=O)NCC(F)(F)F)[C@H]3N2C)c1 | 1 | / | / | /
N#C/C(=N\Nc1ccc(F)cc1)C(=N)N1CCCCC1 | 13 | 2 | 6 | 7.8*
